{"source": "paper PMC11393732", "about": "(RSC Medicinal Chemistry, 2024)", "key": {"[1]": {"tested_on": "293T cells expressing a TCF-responsive luciferase reporter (293T-TCF-Luc)", "test": "Wnt luciferase reporter assay", "type": "cell-based", "details": "Homo sapiens, HEK-293T, 16 h, read-out: IC50 (293T-TCF-Luc)", "method_in_brief": "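293T cells stably transduced with a lentiviral TCF/LEF–luciferase reporter and selected in puromycin ([…], 4 days). Seeded at 100 000 cells/well and dosed with test compound on attachment. Wnt signalling stimulated with 20 mM LiCl 4 h later. Lysates taken at 16 h; Bright-Glo luminescence normalised to total protein.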"}, "KDM3A": {"molecular_target": "T1, KDM3A (Homo sapiens, UniProt Q9Y4C1)", "T1 sequence (Q9Y4C1 1-1321)": "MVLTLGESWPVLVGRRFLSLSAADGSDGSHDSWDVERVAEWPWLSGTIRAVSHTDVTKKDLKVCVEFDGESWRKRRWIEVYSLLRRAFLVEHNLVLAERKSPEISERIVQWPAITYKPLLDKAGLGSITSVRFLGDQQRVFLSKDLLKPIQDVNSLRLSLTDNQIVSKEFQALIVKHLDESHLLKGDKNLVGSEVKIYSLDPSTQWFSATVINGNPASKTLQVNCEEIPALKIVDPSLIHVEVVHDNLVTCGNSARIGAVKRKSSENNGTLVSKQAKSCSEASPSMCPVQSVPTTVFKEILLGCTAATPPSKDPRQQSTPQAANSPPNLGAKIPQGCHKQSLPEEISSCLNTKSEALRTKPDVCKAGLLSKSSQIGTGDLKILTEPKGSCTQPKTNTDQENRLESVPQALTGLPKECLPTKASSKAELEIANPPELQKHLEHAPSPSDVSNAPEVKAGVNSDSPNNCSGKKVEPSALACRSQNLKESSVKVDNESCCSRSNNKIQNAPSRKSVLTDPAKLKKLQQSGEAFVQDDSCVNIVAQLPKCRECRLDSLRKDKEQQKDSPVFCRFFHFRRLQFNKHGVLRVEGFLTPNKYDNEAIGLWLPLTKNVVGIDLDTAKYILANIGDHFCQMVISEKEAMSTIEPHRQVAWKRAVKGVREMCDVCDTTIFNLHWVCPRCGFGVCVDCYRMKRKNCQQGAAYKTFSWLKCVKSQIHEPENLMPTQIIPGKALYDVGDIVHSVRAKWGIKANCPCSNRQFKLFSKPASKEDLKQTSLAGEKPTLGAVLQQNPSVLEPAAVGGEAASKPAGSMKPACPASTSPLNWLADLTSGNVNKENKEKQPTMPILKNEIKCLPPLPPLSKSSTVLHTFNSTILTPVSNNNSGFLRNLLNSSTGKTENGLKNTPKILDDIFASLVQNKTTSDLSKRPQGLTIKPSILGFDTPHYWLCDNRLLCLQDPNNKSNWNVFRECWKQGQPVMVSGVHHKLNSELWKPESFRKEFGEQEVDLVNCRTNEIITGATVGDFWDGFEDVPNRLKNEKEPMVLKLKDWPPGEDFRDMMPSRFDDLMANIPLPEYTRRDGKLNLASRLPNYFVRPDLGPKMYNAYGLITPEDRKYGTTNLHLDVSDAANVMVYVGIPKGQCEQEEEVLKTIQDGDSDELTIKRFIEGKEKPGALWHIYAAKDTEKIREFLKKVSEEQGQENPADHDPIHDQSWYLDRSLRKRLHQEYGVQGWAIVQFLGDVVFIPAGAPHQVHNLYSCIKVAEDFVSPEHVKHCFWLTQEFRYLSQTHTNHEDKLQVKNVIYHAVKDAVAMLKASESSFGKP", "test": "Western blot KDM3A degradation in SW480 cells", "type": "cell-based", "method_in_brief": "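SW480 cells exposed to test compound for 16 h, then total lysates protein-normalised and run on SDS-PAGE. Semi-dry transfer to PVDF, 1 h block in 5% milk. Primary antibody overnight at 4 °C in 1% milk, secondary 1 h at RT, TBST washes, α-tubulin as loading control. Rescue arms co-treated with MLN4924 (1 μM) or pomalidomide (100 μM). Test compound at 0.1 μM for the KDM3A blot and 1 μM for the KDM3B blot.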"}, "GSPT1": {"molecular_target": "GSPT1 (Homo sapiens, UniProt P15170)", "sequence (Q16531 whole entry)": "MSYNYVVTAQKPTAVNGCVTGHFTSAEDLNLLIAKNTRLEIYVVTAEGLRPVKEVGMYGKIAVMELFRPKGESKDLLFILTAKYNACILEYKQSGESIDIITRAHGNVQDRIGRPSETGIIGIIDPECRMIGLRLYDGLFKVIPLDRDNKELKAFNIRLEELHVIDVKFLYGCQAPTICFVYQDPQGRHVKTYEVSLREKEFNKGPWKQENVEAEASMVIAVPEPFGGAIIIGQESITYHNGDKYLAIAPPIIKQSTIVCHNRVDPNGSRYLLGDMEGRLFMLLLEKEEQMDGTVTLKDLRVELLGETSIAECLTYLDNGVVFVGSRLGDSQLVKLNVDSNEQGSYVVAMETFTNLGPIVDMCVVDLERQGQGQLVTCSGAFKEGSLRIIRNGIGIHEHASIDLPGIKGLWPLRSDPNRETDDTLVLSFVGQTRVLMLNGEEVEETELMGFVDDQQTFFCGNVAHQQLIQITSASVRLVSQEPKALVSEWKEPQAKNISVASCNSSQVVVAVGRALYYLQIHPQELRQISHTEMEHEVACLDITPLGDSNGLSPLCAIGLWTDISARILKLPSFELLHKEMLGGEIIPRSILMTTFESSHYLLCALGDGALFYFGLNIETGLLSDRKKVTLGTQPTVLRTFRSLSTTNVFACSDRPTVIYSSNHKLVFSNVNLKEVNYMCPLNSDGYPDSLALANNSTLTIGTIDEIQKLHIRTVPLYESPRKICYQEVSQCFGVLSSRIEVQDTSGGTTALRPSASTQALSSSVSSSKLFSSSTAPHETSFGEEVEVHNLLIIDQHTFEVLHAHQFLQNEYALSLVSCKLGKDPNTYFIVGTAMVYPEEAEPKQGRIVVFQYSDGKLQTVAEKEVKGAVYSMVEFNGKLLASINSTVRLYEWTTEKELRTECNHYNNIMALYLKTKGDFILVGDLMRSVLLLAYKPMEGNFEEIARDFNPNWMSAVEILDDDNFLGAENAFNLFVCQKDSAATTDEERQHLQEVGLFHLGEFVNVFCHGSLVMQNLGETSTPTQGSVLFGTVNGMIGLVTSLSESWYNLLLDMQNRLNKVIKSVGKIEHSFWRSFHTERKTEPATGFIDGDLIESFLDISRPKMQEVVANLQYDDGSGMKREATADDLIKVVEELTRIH", "sequence (Q96SW2 whole entry, further chain)": "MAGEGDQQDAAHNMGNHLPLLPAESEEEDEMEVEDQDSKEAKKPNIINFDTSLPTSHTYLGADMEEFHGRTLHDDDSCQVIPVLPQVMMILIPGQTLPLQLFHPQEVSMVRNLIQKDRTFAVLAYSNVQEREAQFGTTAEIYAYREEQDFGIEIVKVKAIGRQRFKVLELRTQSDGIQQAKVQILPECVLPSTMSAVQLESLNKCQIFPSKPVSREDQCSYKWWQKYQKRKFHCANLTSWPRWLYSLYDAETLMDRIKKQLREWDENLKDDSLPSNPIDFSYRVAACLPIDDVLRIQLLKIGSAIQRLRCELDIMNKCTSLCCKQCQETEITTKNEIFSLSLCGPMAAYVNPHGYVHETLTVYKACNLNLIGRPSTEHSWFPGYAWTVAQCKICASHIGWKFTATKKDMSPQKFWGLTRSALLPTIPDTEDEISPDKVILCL", "sequence (P15170 whole entry)": "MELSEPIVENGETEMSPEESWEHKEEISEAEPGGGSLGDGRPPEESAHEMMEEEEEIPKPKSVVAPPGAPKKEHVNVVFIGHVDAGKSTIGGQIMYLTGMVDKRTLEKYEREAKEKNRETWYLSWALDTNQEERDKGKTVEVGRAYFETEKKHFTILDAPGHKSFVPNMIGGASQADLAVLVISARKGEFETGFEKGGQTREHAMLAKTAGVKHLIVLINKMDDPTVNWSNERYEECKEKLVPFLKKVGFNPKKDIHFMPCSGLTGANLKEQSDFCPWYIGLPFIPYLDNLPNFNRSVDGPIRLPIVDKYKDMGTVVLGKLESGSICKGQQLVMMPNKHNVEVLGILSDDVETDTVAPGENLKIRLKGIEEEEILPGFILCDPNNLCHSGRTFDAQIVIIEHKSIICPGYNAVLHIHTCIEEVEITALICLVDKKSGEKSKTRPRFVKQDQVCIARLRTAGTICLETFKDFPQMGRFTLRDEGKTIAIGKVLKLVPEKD", "test": "Western blot neo-substrate GSPT1 degradation in SW480 cells", "type": "cell-based", "details": "16 hours"}, "CRL-1790 cells": {"tested_on": "CRL-1790 cells", "test": "CCK-8 based toxicity assay", "type": "cell-based, human", "method_in_brief": "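Non-malignant human colon epithelial CRL-1790 cells grown in EMEM with 10% FBS and 1% pen–strep at 37 °C and 5% CO2. Seeded at 3 × 10^3 cells/well in 96-well plates, then exposed to test compound. Viability read by CCK-8 at 48 h as OD 450 nm. TD50 derived from the dose–response.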"}, "[2]": {"tested_on": "Wnt target genes in SW480 cells", "test": "RT-qPCR of Wnt target gene expression in SW480", "type": "cell-based, human", "method_in_brief": "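Cells in 6-well plates exposed to test compound for 16 h. Total RNA extracted; 1 μg reverse-transcribed with M-MuLV and random hexamers. SYBR Green qPCR for the named genes, quantified by 2ΔΔct against tubulin. Mean ± SD; unpaired two-tailed Student's t-test.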"}, "SW480 cells": {"tested_on": "SW480 cells", "test": "Clonogenic assay SW480", "type": "cell-based, human", "details": "SW480, 2 weeks", "method_in_brief": "(§1)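 Cells kept in DMEM with 10% FBS and 1% pen–strep, seeded at 500 cells/well and dosed with test compound once attached. Medium refreshed every 3 days for 2 weeks. Colonies stained with 0.5% crystal violet and photographed. ED50 obtained by image analysis.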"}, "HCP-1 cells": {"tested_on": "HCP-1 cells", "test": "Clonogenic assay HCP-1", "type": "cell-based, human", "details": "HCP-1, 2 weeks", "method_in_brief": "as §1"}, "ALDH^high-HCP-1 CSCs": {"tested_on": "ALDH^high-HCP-1 CSCs", "test": "Tumor sphere formation assay HCP-1", "type": "cell-based, human", "details": "2 weeks", "method_in_brief": "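Trypsinised cells passed through a 40 μm strainer and stained with ALDEFLUOR. ALDHHigh cells sorted by FACS, with DEAB-treated cells as gating control. Plated at 1000 cells/well on ultra-low attachment in serum-free MEBM containing 2% B27, 20 ng mL−1 EGF, 10 ng mL−1 FGF, 1 ng mL−1 hydrocortisone, 5 μg mL−1 insulin and 100 μM β-mercaptoethanol. Dosed 1 h after plating; medium renewed at 1 week. Spheres >40 μm counted at 2 weeks for ED50.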"}, "[3]": {"test": "Hepatic metabolism S9 fraction incubation, rat"}, "[4]": {"test": "Hepatic metabolism S9 fraction incubation, human"}, "[5]": {"details": "0.1 μM, plus glutathione, UDPGA, PAPS, 37 °C"}}, "note": "pIC50: −log10 of the molar value.", "data": [{"smiles": "O=C1CCC(N2C(=O)c3cccc(NCCOCCOCCOCCOCCNC(=O)c4ccc(O)c5ncccc45)c3C2=O)C(=O)N1", "note": "(stereo not shown) [Compound 4, N-(14-((2-(2,6-Dioxopiperidin-3-yl)-1,3-dioxoisoindolin-4-yl)amino)-3,6,9,12-tetraoxatetradecyl)-8-hydroxyquinoline-5-carboxamide]", "values": [{"measurement": "pIC50", "setting": "[1]", "result": 5.05}, {"measurement": "Dmax", "setting": "KDM3A; SW480, read-out: Dmax KDM3A", "result": 65.3, "unit": "%"}, {"measurement": "KDM3A degradation with MLN4924 co-treatment", "setting": "KDM3A; SW480, MLN4924 1 μM, compound 4 0.1 μM", "result": "could be restored by MLN4924"}, {"measurement": "KDM3A degradation with pomalidomide or IOX1 co-treatment", "setting": "KDM3A; SW480, pomalidomide 100 μM, compound 4 0.1 μM", "result": "could also be suppressed by either pomalidomide or IOX1"}, {"measurement": "KDM3A degradation (western blot)", "setting": "KDM3A; SW480 cells, 16 hours", "result": "degrades both KDM3A and KDM3B at nanomolar concentrations"}, {"measurement": "DC50", "setting": "KDM3A; read-out: DC50 KDM3A, SW480 cells, 16 hours", "result": 13.7, "unit": "nM"}, {"measurement": "GSPT1 degradation", "setting": "GSPT1", "result": "did not induce"}, {"measurement": "cell growth of CRL-1790", "setting": "CRL-1790 cells; 60 μM, two-day treatment", "result": "not dramatically affected"}, {"measurement": "TD50 CRL-1790", "setting": "CRL-1790 cells; CCK8 assay, 48 h post drug treatment", "result": 285.4, "unit": "µM"}, {"measurement": "suppression of Wnt target gene expression (AXIN2, DKK1, CCND1)", "setting": "[2]; SW480, 50 μM, 16-hour treatment, in most cases", "result": "≥ 50", "unit": "%"}, {"measurement": "expression of colorectal CSC signature genes (ASCL2, RNF43, ZNRF3, LGR5)", "setting": "[2]; SW480, 16 hours", "result": "strongly inhibited"}, {"measurement": "colony formation", "setting": "SW480 cells", "result": "potently inhibited the colony formation"}, {"measurement": "colony formation", "setting": "HCP-1 cells", "result": "potently inhibited the colony formation"}, {"measurement": "ED50 HCP-1 (tumor sphere formation)", "setting": "ALDH^high-HCP-1 CSCs", "result": 280, "unit": "nM"}, {"measurement": "CLint Rat (liver, S9)", "setting": "[3]; [5]", "result": 34.5, "unit": "µL/min/mg"}, {"measurement": "t 1/2 Rat (liver, S9)", "setting": "[3]; [5]", "result": 20.1, "unit": "min"}, {"measurement": "clearance classification, rat", "setting": "[3]; CLint classification bands", "result": "moderate clearance"}, {"measurement": "half-life at 0.1 μM", "setting": "[3]; rat, s9, t 1/2 Rat (liver, S9), 0.1 μM, plus glutathione, UDPGA, PAPS, 37 °C", "result": 20, "unit": "min"}, {"measurement": "CLint Human (liver, S9)", "setting": "[4]; [5]", "result": 41.6, "unit": "µL/min/mg"}, {"measurement": "t 1/2 Human (liver, S9)", "setting": "[4]; [5]", "result": 16.7, "unit": "min"}, {"measurement": "clearance classification, human", "setting": "[4]; CLint classification bands", "result": "moderate clearance"}, {"measurement": "half-life at 0.1 μM", "setting": "[4]; human, s9, t 1/2 Human (liver, S9), 0.1 μM, plus glutathione, UDPGA, PAPS, 37 °C", "result": 16, "unit": "min"}]}]}
